Like-named read-outs stand apart in the source and are kept apart here.
How the values were obtained:
caspase-3 in KP02 cells = assay: Caspase-3 activation; assay type: cell-based, mouse; settings: KP02, 25 μM, 5 hours, relative to vehicle
In short: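 KP02 cells (DMEM/Ham's F-12 1:1, 10% FBS, 37 °C, 5% CO2) seeded at 1 × 10^4/well 24 h before treatment. Exposed to 25 μM test compound for 5 h, with or without α-tocopherol (100 μM) or Z-DEVD-FMK (1 μM). Caspase-Glo reagent with luminogenic caspase substrate added, shaken 30 s, then 90 min at room temperature. Luminescence read relative to DMSO-treated cells. Triplicates; n ≥ 3 independent experiments, mean ± SEM.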

σ1 receptor = σ1 receptor (Homo sapiens, UniProt Q99720); assay: σ1 binding by flow cytometry in MCF7σ1 cells; settings: displacement of σ1 fluorescent compound, 0.1 nmol/L-10 μM
Sequence of σ1 receptor (Q99720 whole entry): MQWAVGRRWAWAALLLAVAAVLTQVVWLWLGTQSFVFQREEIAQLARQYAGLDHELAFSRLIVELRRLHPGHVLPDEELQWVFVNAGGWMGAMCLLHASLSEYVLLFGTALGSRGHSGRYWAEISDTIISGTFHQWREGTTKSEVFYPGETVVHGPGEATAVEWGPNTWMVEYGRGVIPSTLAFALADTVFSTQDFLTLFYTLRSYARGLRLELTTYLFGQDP
In short: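 MCF7 cells engineered for σ1 (DMEM, 10% FBS) incubated with test compound at 0.1, 1, 10, 100 nmol/L, 1 and 10 μM. Then 100 nmol/L σ1 fluorescent probe added for 75 min at 37 °C, with F390 (10 μM) co-incubated to mask σ2. Cells washed twice with PBS, detached (10 min, 37 °C), pelleted and resuspended in PBS. Fluorescence read by flow cytometry through a 530 nm band-pass filter, 50,000 events per sample.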

[1] = tested on: pancreatic cancer cell lines; assay: MTT viability, summary over the panel of pancreatic cancer cell lines; settings: 48 h, read-out: Cytotoxic EC50 values in most of the cell lines studied
KCKO = assay: MTT viability, 48 h; assay type: cell-based, mouse; settings: read-out: Activity, EC50 KCKO
MIAPaCa-2 = assay: MTT viability, 48 h; assay type: cell-based, human; settings: read-out: Activity, EC50 MIAPaCa-2, 48 hr treatment
Panc-1 = assay: MTT viability, 48 h; assay type: cell-based, human; settings: read-out: Activity, EC50 Panc-1
KP02 = assay: MTT viability, 48 h; assay type: cell-based, mouse; settings: read-out: Activity, EC50 KP02
AsPC1 = assay: MTT viability, 48 h; assay type: cell-based, human; settings: read-out: Activity, EC50 AsPC1
KP02 tumors = assay: In vivo tumor growth, subcutaneous KP02 tumors in C57BL/6 mice
Panc02 = assay: MTT viability, 48 h; assay type: cell-based, mouse; settings: read-out: Activity, EC50 Panc02
BxPC3 = assay: MTT viability, 48 h; assay type: cell-based, human; settings: read-out: Activity, EC50 BxPC3
[2] = assay type: in vivo; settings: for PCV: 7 at 750nmol/100μL, 1 and 2 at 1500nmol/100 μL, 2 weeks, n = 3, control 47.5 ± 3; for Necropsy/histology findings (pulmonary metastases, nephropathy) / Mouse weight at necropsy: after 2 weeks daily i.p. treatment; for Mouse weight at necropsy: vehicle 19.5± 0.5; for Treatment-related deaths: 750 nmol/100μL i.p. daily for two weeks
P-gp = P-gp (Homo sapiens, UniProt P08183); assay: Calcein-AM assay in MDCK-MDR1 cells; assay type: cell-based; settings: n.a. = not active, mean of n ≥ 3 ± SEM
Sequence of P-gp (P08183 whole entry): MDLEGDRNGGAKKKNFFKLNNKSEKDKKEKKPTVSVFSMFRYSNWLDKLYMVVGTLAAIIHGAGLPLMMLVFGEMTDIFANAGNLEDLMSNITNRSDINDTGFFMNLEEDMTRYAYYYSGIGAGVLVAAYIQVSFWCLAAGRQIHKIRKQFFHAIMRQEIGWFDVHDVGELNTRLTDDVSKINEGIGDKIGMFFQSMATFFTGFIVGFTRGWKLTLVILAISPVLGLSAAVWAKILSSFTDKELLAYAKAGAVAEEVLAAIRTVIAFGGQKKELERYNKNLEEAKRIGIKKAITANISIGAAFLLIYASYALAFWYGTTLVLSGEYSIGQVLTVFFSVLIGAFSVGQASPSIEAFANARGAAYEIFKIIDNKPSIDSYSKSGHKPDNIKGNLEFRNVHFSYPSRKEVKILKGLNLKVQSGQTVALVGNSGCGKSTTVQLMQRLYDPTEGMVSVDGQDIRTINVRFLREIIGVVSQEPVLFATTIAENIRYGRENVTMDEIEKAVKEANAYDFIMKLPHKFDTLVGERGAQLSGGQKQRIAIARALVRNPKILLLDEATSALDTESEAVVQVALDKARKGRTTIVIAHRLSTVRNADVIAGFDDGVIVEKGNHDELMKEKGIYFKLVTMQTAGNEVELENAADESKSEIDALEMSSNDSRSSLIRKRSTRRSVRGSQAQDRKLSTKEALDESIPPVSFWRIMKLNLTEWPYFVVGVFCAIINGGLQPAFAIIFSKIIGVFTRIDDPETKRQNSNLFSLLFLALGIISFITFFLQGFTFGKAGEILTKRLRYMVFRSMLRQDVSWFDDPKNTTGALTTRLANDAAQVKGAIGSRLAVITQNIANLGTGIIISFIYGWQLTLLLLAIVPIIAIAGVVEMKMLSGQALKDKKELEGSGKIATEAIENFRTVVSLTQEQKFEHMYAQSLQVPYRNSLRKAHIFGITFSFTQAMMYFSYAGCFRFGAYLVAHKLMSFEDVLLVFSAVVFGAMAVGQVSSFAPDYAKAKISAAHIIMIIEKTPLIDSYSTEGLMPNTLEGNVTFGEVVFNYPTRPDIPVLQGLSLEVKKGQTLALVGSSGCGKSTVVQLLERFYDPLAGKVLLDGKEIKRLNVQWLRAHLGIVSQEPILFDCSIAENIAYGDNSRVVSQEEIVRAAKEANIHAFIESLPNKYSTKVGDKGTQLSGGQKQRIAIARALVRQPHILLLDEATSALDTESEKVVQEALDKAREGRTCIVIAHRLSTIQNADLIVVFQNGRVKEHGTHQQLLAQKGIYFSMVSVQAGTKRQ

KP02 tumor cells = assay: ROS involvement: MTT viability with antioxidants α-tocopherol or NAC; assay type: cell-based, mouse; settings: KP02, 4 μM compound 48 h; for Rescue of cell death by NAC: 100 μM NAC; for Rescue of cell death by α-tocopherol: 100 μM α-tocopherol 1 hour prior
[3] = tested on: mitochondrial superoxide in KP02 cells; assay: Mitochondrial superoxide detection; assay type: cell-based, mouse; settings: KP02, 50 μM, 2 hours, MitoSOX Red
In short: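 KP02 cells seeded in 12-well plates 24 h ahead, then exposed to 50 μM test compound for 2 h at 37 °C, with or without α-tocopherol. Stained with MitoSOX Red (5 μM); after 2 h, washed with PBS, harvested with trypsin/EDTA and washed again. Oxidised dye (emission ~580 nm) read by flow cytometry in FL3 as mean fluorescence intensity. Triplicates.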

[4] = tested on: pancreatic cancer cell lines
[5] = 750 nmol/100μL vehicle i.p. daily for two weeks, vehicle mean 596 mm^3
[6] = 1500 nmol/100μL vehicle i.p. daily for two weeks, vehicle mean 592 mm^3

## CN(C)C(=S)N/N=C1\C(=O)Nc2ccccc21 [Compound 7, (Z)-N,N-Dimethyl-2-(2-oxoindolin-3-ylidene)hydrazinecarbothioamide]
caspase-3 in KP02 cells
  Increase of caspase-3 activity: did not activate the caspase-3 at all
σ1 receptor
  Interaction with the σ1 receptor: ruled out
[1]
  EC50: 1210 to 3140 nM
KCKO; Mus musculus, 48 h
  EC50: 3.14 ± 0.4 µM
MIAPaCa-2
  EC50: 18.3 ± 2.1 µM
Panc-1; Homo sapiens, PANC-1, 48 h
  EC50: > 100 µM
KP02; Mus musculus, 48 h
  EC50: 2.83 ± 0.6 µM
AsPC1; Homo sapiens, ASPC1, 48 h
  EC50: 2.17 ± 0.3 µM
KP02 tumors; [5]
  Mean tumor volume after conclusion of treatment: 328 mm^3
Panc02; Mus musculus, Panc02, 48 h
  EC50: 1210 ± 100 nM
BxPC3; Homo sapiens, BXPC-3, 48 h
  EC50: 2.52 ± 0.5 µM
[2]
  PCV: 42.65 ± 2.85%
  Necropsy/histology findings (pulmonary metastases, nephropathy): foci of pulmonary metastases of the implanted tumor and a mild chronic progressive nephropathy
  Mouse weight at necropsy: 19.5 ± 0.5 grams
P-gp
  P-gp EC50: completely abolished the interaction with the P-gp
KP02 tumor cells
  Rescue of cell death by NAC: even higher levels of cell death
  Rescue of cell death by α-tocopherol: no cells were rescued

## NC(=S)N/N=C1\C(=O)Nc2ccccc21 [Compound 8, (Z)-2-(2-Oxoindolin-3-ylidene)hydrazinecarbothioamide]
KCKO; Mus musculus, 48 h
  EC50: > 100 µM
KP02; Mus musculus, 48 h
  EC50: > 100 µM
AsPC1; Homo sapiens, ASPC1, 48 h
  EC50: > 100 µM
Panc02; Mus musculus, Panc02, 48 h
  EC50: > 100000 nM
BxPC3; Homo sapiens, BXPC-3, 48 h
  EC50: > 100 µM
P-gp
  P-gp EC50: completely abolished the interaction with the P-gp

## COc1cc2c(cc1OC)C(=O)N(CCCCN1C(=O)/C(=N\NC(=S)N(C)C)c3ccccc31)CC2 [Compound 9, (Z)-2-(1-(4-(6,7-Dimethoxy-1-oxo-3,4-dihydroisoquinolin-2(1H)-yl)butyl)-2-oxoindolin-3-ylidene)-N,N-dimethylhydrazinecarbothioamide]
caspase-3 in KP02 cells
  Increase of caspase-3 activity: did not activate the caspase-3 at all
KCKO; Mus musculus, 48 h
  EC50: 4.51 ± 0.8 µM
KP02; Mus musculus, 48 h
  EC50: 5.62 ± 1.1 µM
AsPC1; Homo sapiens, ASPC1, 48 h
  EC50: 5.74 ± 0.5 µM
Panc02; Mus musculus, Panc02, 48 h
  EC50: 2180 ± 300 nM
BxPC3; Homo sapiens, BXPC-3, 48 h
  EC50: 5.93 ± 0.7 µM
KP02 tumor cells
  Rescue of cell death by NAC: even higher levels of cell death
  Rescue of cell death by α-tocopherol: rescued the pancreatic cancer cells

## CCCCN1CCc2cc(OC)c(OC)cc2C1 [Compound 10, N-Butyl-6,7-dimethoxy-1,2,3,4-tetrahydroisoquinoline]
KCKO; Mus musculus, 48 h
  EC50: > 100 µM
KP02; Mus musculus, 48 h
  EC50: > 100 µM
AsPC1; Homo sapiens, ASPC1, 48 h
  EC50: > 100 µM
Panc02; Mus musculus, Panc02, 48 h
  EC50: > 100000 nM
BxPC3; Homo sapiens, BXPC-3, 48 h
  EC50: > 100 µM

## CCCCN1CCN(C2CCCCC2)CC1 [Compound 11, 1-Butyl-4-cyclohexyl-piperazine]
KCKO; Mus musculus, 48 h
  EC50: > 100 µM
KP02; Mus musculus, 48 h
  EC50: > 100 µM
AsPC1; Homo sapiens, ASPC1, 48 h
  EC50: > 100 µM
Panc02; Mus musculus, Panc02, 48 h
  EC50: > 100000 nM
BxPC3; Homo sapiens, BXPC-3, 48 h
  EC50: > 100 µM
P-gp
  P-gp EC50: complete loss of interaction with P-gp

## (Z)-2-(1-(4-(6,7-Dimethoxy-3,4-dihydroisoquinolin-2(1H)-yl)butyl)-2-oxoindolin-3-ylidene)-N,N-dimethylhydrazinecarbothioamide [Compound 1]
caspase-3 in KP02 cells
  Increase of caspase-3 activity: did not activate the caspase-3 at all
σ1 receptor
  Interaction with the σ1 receptor: ruled out
KCKO; 48 hr treatment, MTT
  EC50: 6.49 ± 1 µM
MIAPaCa-2
  EC50: 14.6 ± 2.2 µM
Panc-1; 48 hr treatment, MTT
  EC50: 14.6 ± 2.1 µM
[3]
  Mitochondrial superoxide production, increase of mean fluorescence intensity: 6 fold
KP02; 48 hr treatment, MTT
  EC50: 6.92 ± 0.9 µM
AsPC1; 48 hr treatment, MTT
  EC50: 2.01 ± 0.6 µM
KP02 tumors; [5]
  Mean tumor volume after conclusion of treatment: statistically similar to vehicle
KP02 tumors; [6]
  Mean tumor volume after conclusion of treatment: 205 mm^3
Panc02; 48 hr treatment, MTT
  EC50: 1330 ± 200 nM
BxPC3; 48 hr treatment, MTT
  EC50: 2.34 ± 0.8 µM
[2]
  Treatment-related deaths: without experiencing any treatment-related deaths
  PCV: 45.45 ± 4.15%
  Necropsy/histology findings (pulmonary metastases, nephropathy): not noticed
  Mouse weight at necropsy: 17.5 ± 0.5 grams
[4]
  EC50: 1.17 to 14.7 µM
KP02 tumor cells
  Rescue of cell death by α-tocopherol: rescued the pancreatic cancer cells

## (Z)-2-[1-[4-(4-Cyclohexylpiperazin-1-yl)butyl]-2-oxoindolin-3-ylidene]-N,N-dimethylhydrazinecarbothioamide [Compound 2]
caspase-3 in KP02 cells
  Increase of caspase-3 activity: 6 fold
σ1 receptor
  Interaction with the σ1 receptor: ruled out
KCKO; 48 hr treatment, MTT
  EC50: 6.18 ± 0.3 µM
MIAPaCa-2
  EC50: 10.8 ± 1.3 µM
Panc-1; 48 hr treatment, MTT
  EC50: 8.73 ± 0.8 µM
[3]
  Mitochondrial superoxide production, increase of mean fluorescence intensity: 20 fold
KP02; 48 hr treatment, MTT
  EC50: 7.32 ± 0.8 µM
AsPC1; 48 hr treatment, MTT
  EC50: 3.86 ± 0.2 µM
KP02 tumors; [5]
  Mean tumor volume after conclusion of treatment: statistically similar to vehicle
KP02 tumors; [6]
  Mean tumor volume after conclusion of treatment: 196 mm^3
Panc02; 48 hr treatment, MTT
  EC50: 1170 ± 400 nM
BxPC3; 48 hr treatment, MTT
  EC50: 6.15 ± 0.6 µM
[2]
  Treatment-related deaths: without experiencing any treatment-related deaths
  PCV: 51 ± 3.8%
  Necropsy/histology findings (pulmonary metastases, nephropathy): not noticed
  Mouse weight at necropsy: 19 ± 1 grams
[4]
  EC50: 1.17 to 14.7 µM
KP02 tumor cells
  Rescue of cell death by α-tocopherol: rescued the pancreatic cancer cells

Reference: PMC5801006 (European journal of medicinal chemistry, 2017)
